Data: ChEMBL document CHEMBL4325860, “Synthesis of novel 2-(1-adamantanylcarboxamido)thiophene derivatives. Selective cannabinoid type 2 (CB2) receptor agonists as potential agents for the treatment of skin inflammatory disease” (Eur J Med Chem, 2019)
The source made the active and inactive calls. No cut-off for these calls is given here.

Assays:
Cannabinoid receptor 1 = Cannabinoid receptor 1 (Homo sapiens, UniProt P21554); test: Displacement of [3H]CP55940 from recombinant human CB1R expressed in HEK293 cell membranes measured after 90 mins
Cannabinoid receptor 2 [1] = biological target: T1, Cannabinoid receptor 2 (Homo sapiens, UniProt P34972); test: Displacement of [3H]CP55940 from recombinant human CB2R expressed in HEK293 cell membranes measured after 90 mins
[2] = biological target: Cannabinoid receptor 1 (CB1R) (Homo sapiens, UniProt P21554); test: Displacement of [3H]CP55940 from recombinant human CB1R expressed in HEK293 cell membranes at 10 uM measured after 90 mins relative to control; details: membranes of HEK293 cells expressing recombinant human CB1R, probe [3H]CP55940
Cannabinoid receptor 2 [3] = biological target: T1, Cannabinoid receptor 2; test: Displacement of [3H]CP55940 from recombinant human CB2R expressed in HEK293 cell membranes at 10 uM measured after 90 mins relative to control
Homo sapiens = organism: Homo sapiens; test: Selectivity index, ratio of Ki for displacement of [3H]CP55940 from recombinant human CB1R expressed in HEK293 cell membranes to Ki for displacement of [3H]CP55940 from recombinant human CB2R expressed in HEK293 cell membranes
In short: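 Competition binding on membranes of HEK cells transfected with human CB1R or CB2R, radioligand [³H]CP-55,940. Ki from at least three separate experiments run in duplicate, reported as mean. Selectivity index = Ki(CB1R)/Ki(CB2R).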

Cannabinoid receptor 2 [4] = biological target: T1, Cannabinoid receptor 2; test: Agonist activity at recombinant human CB2R expressed in CHOK1 cells assessed as inhibition of NKH477-stimulated intracellular cAMP levels after 30 mins by chemiluminescent assay; assay type: functional, cell-based
In short: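 cAMP Hunter enzyme fragment complementation assay with chemiluminescent detection, in stable CHO cells expressing human CB2R, stimulated with NKH-477. Concentration-response curves. Response normalized with NKH-477 alone as 100%. Mean ± SEM of three independent experiments run in triplicate.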

Cannabinoid receptor 2 [5] = biological target: T1, Cannabinoid receptor 2; test: Agonist activity at recombinant human CB2R expressed in CHOK1 cells assessed as inhibition of NKH477-stimulated intracellular cAMP levels preincubated for 15 mins followed by CB2R agonist JWH133 addition and measured after 30 mins by chemiluminescent assay; assay type: functional, cell-based
Cannabinoid receptor 2 [6] = biological target: T1, Cannabinoid receptor 2; test: Activity at recombinant human CB2R expressed in CHOK1 cells assessed as effect on basal intracellular cAMP levels at higher concentration measured after 30 mins by chemiluminescent assay; assay type: functional, cell-based
HaCaT [7] = test: Antiinflammatory activity in human HaCaT cells assessed as inhibition of polyinosinic polycytidylic acid-stimulated MCP2 release at 10 uM measured after 6 hrs by ELISA; assay type: functional, cell-based
In short: (§1)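 HaCaT keratinocytes stimulated with poly-(I:C) at 100 µg/mL. MCP-2 release measured with test agent at 10 µM, alone or co-incubated with the CB2R antagonist AM630 at 0.1 µM.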

HaCaT [8] = test: Antiinflammatory activity in human HaCaT cells assessed as inhibition of polyinosinic polycytidylic acid-stimulated MCP2 release at 10 uM measured after 6 hrs in presence of CB2R antagonist AM630 by ELISA; assay type: functional, cell-based; in short: as §1

Sequence of Cannabinoid receptor 1 (P21554 whole entry): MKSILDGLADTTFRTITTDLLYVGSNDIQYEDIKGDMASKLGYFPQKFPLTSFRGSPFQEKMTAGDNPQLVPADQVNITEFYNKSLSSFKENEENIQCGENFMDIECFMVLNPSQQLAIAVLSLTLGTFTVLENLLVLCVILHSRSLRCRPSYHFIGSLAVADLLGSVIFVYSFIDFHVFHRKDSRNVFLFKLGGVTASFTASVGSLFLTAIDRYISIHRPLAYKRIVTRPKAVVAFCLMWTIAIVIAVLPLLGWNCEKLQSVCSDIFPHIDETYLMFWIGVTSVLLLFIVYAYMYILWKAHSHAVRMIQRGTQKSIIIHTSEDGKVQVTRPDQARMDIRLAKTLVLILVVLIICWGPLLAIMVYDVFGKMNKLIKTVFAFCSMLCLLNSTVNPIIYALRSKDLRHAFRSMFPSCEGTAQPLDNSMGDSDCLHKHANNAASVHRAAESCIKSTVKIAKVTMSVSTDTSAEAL
Sequence of Cannabinoid receptor 1 (CB1R) (P21554 whole entry): as above
T1 sequence (P34972 whole entry): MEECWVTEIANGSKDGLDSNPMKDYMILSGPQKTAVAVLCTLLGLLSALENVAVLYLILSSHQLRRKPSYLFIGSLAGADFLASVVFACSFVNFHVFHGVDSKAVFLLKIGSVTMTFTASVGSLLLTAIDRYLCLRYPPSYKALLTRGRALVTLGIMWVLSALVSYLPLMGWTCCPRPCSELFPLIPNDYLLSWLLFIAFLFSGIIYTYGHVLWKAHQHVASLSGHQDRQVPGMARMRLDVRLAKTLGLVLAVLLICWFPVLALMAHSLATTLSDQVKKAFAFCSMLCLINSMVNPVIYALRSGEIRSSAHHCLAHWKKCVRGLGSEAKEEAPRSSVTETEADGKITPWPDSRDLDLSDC

Compound | Ki (Cannabinoid receptor 1) | Ki (Cannabinoid receptor 2 [1]) | inhibition at 1.5 h, 10 µM [2] | inhibition (Cannabinoid receptor 2 [3]) | Ratio Ki (Homo sapiens) | EC50 (Cannabinoid receptor 2 [4]) | inhibition (Cannabinoid receptor 2 [5]) | Activity (Cannabinoid receptor 2 [6]) | inhibition (HaCaT [7]) | inhibition (HaCaT [8])
COC(=O)c1c(NC(=O)N2CCOCC2)sc2c1CCCC2 | > 10 µM | 2.49 µM | < 50% | > 50% | > 4 | – | – | – | – | –
COC(=O)c1cc(C)sc1NC(=O)C12CC3CC(CC(C3)C1)C2 | > 10 µM | 0.0231 µM | < 50% | > 50% | > 433 | – | – | – | – | –
COC(=O)c1c(NC(=O)N2CCCCC2)sc2c1CCCC2 | > 10 µM | 0.196 µM | < 50% | > 50% | > 51 | – | – | – | – | –
COC(=O)c1c(NC(=O)C23CC4CC(CC(C4)C2)C3)sc2c1CCCC2 | > 10 µM | 0.00508 µM | < 50% | > 50% | > 1970 | 1.53 µM | inactive | inactive | – | –
COC(=O)c1ccsc1NC(=O)C12CC3CC(CC(C3)C1)C2 | > 10 µM | 1.32 µM | < 50% | > 50% | > 68 | – | – | – | – | –
COC(=O)c1c(NC(=O)C23CC4CC(CC(C4)C2)C3)sc(C)c1C | > 10 µM | 0.00924 µM | < 50% | > 50% | > 1080 | 0.318 µM | inactive | – | – | –
CCCCCc1sc(NC(=O)C23CC4CC(CC(C4)C2)C3)c(C(=O)OC)c1-c1ccccc1 | 0.519 µM | 0.00803 µM | < 50% | > 50% | 65 | – | – | – | – | –
CCc1c(C)sc(NC(=O)C23CC4CC(CC(C4)C2)C3)c1C(=O)OC | 0.185 µM | 0.00246 µM | < 50% | > 50% | 75 | 0.197 µM | inactive | – | Active | inactive
CCc1sc(NC(=O)C23CC4CC(CC(C4)C2)C3)c(C(=O)OC)c1C | 2.12 µM | 0.00592 µM | < 50% | > 50% | 358 | 0.371 µM | inactive | – | – | –
COC(=O)c1c(NC(=O)Oc2ccccc2)sc2c1CCCC2 | > 10 µM | 0.244 µM | < 50% | > 50% | > 41 | – | – | – | – | –
CCc1c(C)sc(NC(=O)c2ccc(F)cc2)c1C(=O)OC | > 10 µM | 0.496 µM | < 50% | > 50% | > 20 | – | – | – | – | –
Cc1ccc(Cn2nc(C(=O)N[C@@H]3C(C)(C)[C@@H]4CC[C@@]3(C)C4)cc2-c2ccc(Cl)c(C)c2)cc1 | – | – | < 50% | – | – | – | – | – | – | –
COC(=O)c1cc(-c2ccccc2)sc1NC(=O)C12CC3CC(CC(C3)C1)C2 | > 10 µM | 0.00648 µM | < 50% | > 50% | > 1540 | – | – | – | – | –
COC(=O)c1cccnc1NC(=O)C12CC3CC(CC(C3)C1)C2 | > 10 µM | 1.22 µM | < 50% | > 50% | > 8 | – | – | – | – | –
CCc1c(C)sc(NC(=O)c2ccc(Cl)cc2)c1C(=O)OC | > 10 µM | 0.621 µM | < 50% | > 50% | > 16 | – | – | – | – | –
COC(=O)c1c(NC(=O)C23CC4CC(CC(C4)C2)C3)sc2c1CCS(=O)(=O)C2 | > 10 µM | 1.67 µM | < 50% | > 50% | > 6 | – | – | – | – | –
COc1ccc(C(=O)c2c(C)n(CCN3CCOCC3)c3cc(I)ccc23)cc1 | – | – | < 50% | > 50% | – | – | – | – | – | –
CCCCc1sc(NC(=O)C23CC4CC(CC(C4)C2)C3)c(C(=O)OC)c1C | 0.0589 µM | 0.00172 µM | < 50% | > 50% | 34 | 1.14 µM | inactive | inactive | – | –
CCCc1cc(C(=O)OC)c(NC(=O)C23CC4CC(CC(C4)C2)C3)s1 | 1.34 µM | 0.00721 µM | < 50% | > 50% | 186 | – | – | – | – | –
COC(=O)c1c(NC(=O)C23CC4CC(CC(C4)C2)C3)cnn1C | > 10 µM | 1.08 µM | < 50% | > 50% | > 9 | – | – | – | – | –
CCCc1c(C)sc(NC(=O)C23CC4CC(CC(C4)C2)C3)c1C(=O)OC | – | – | < 50% | > 50% | 257 | – | – | – | – | –
COC(=O)c1nn(C)cc1NC(=O)C12CC3CC(CC(C3)C1)C2 | > 10 µM | 0.845 µM | < 50% | > 50% | > 11 | – | – | – | – | –
COC(=O)c1c(NC(=O)C23CC4CC(CC(C4)C2)C3)sc2c1CCSC2 | > 10 µM | 0.0507 µM | < 50% | > 50% | > 197 | – | – | – | – | –
COC(=O)c1[nH]ccc1NC(=O)C12CC3CC(CC(C3)C1)C2 | > 10 µM | 2.14 µM | < 50% | > 50% | > 4 | – | – | – | – | –
COC(=O)c1c(NC(=O)NC23CC4CC(CC(C4)C2)C3)sc2c1CCCC2 | > 10 µM | 0.021 µM | < 50% | > 50% | > 477 | – | – | – | – | –
COC(=O)c1c(C)noc1NC(=O)C12CC3CC(CC(C3)C1)C2 | > 10 µM | 0.0647 µM | < 50% | > 50% | > 154 | – | – | – | – | –
COC(=O)c1c(-c2ccccc2)csc1NC(=O)C12CC3CC(CC(C3)C1)C2 | > 10 µM | 0.035 µM | < 50% | > 50% | > 285 | – | – | – | – | –
